ARFGAP1 inhibitor – inhibitors of rat ARFGAP1; Q62848; Arfgap1-stimulated ARF1 GTP hydrolysis, GDP FP detection; inhibition, % at 16.5 µM; 0.26% of 360,000 active; AID 651572;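 active = inhibition above a per-plate limit, mean inhibition of low control wells plus 3 SD, cut at about 25% in these data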
Target sequence (Q62848 1-136 limits assumed): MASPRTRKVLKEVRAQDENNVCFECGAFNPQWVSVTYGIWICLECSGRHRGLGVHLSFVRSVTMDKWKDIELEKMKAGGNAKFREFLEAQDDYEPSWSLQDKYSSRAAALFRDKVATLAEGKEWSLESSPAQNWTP
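system = rat Arfgap1 catalytic domain, aa 1-136 | technique = FP, GDP Alexa 633 tracer displaced from anti-GDP antibody, 620/688 nm | compound = one concentration, 16.5 µM, DMSO 1.26% | medium = HEPES-based buffer, pH 7.5 | timing = compound-enzyme preincubation 20 min, reaction 120 min, detection 60 min, 25 °C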
GC-A act – GC-A (human) enzyme activation; HEK293 GC-A cells, cGMP TR-FRET, EC30 ANP; 0% at EC30 ANP, 100% saturating ANP; activation, % at 10 µM; 0.14% of 370,000 active; AID 1671463; in the data active = activation above about 40%
HCV core dimer – HCV core protein dimerization inhibition. TR-FRET GST/Flag-core106 dimerization, 1536-well. inhibition, % at 5 µM. 0.33% of 300,000 active;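 active = inhibition above the mean of all tested compounds plus 3 SD, set per screening campaign, cut at about 45% in these data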
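System – GST-tagged and Flag-tagged HCV core protein residues 1-106 · Repeats – one well for each compound · Technique – TR-FRET 671 and 617 nm emission · Doses – one concentration, 5 µM, in 0.5% DMSO · Times – 4 h, 22.5 °C incubation · Also added – Eu donor and XL665 acceptor anti-tag antibodies · Measure – percent inhibition of core106 dimerization signal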
Fh CTSL1 inh – blocks F. hepatica cathepsin L1 in PFM18AAP counter-screen | inhibition, % at 5.96 µM | 0.49% of 300,000 active | recombinant F. hepatica cathepsin L1, Z-Leu-Arg-MCA fluorescence;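 active = inhibition above the mean of all tested compounds plus 3 SD, set per screening campaign, cut at about 17% in these data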
ASAP1 GAP inh – inhibitors of human ASAP1 ArfGAP activity; inhibition, % at 16.5 µM; AID 624377; 0.19% of 360,000 active; ASAP1-stimulated ARF1 GTP hydrolysis, GDP FP detection; in the data active = inhibition above about 25%
Target sequence (Q9ULH1 325-724 limits assumed): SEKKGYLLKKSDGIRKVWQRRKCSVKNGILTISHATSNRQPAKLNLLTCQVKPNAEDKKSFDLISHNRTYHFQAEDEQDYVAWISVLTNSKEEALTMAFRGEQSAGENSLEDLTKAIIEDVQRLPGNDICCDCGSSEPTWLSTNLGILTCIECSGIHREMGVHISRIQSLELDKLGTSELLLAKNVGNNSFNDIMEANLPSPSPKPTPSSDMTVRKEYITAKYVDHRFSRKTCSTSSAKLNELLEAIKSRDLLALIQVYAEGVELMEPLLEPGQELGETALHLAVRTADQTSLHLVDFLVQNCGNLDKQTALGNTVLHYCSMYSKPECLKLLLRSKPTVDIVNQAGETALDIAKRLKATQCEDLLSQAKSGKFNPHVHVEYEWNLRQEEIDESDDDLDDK
NPR2 activator – GC-B (human) receptor activation. P20594. HEK293-GC-B cells, CNP EC30, cGMP TR-FRET; 0% at EC30 CNP, 100% saturating CNP. activation, % at 10 µM. 0.11% of 370,000 active;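 active = activation at 10 µM reaching about 35% in either raw or pattern-adjusted values, limit read from the data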
Of the large screens only hits and unclear results are named; the others gave an inactive call. Only some compounds are listed: those with a hit (about 1.2% of all), similar ones and a draw of the others.

O=C(CC(c1ccc(F)cc1)c1ccco1)N1CCCC1 (stereo not given)	Fh CTSL1 inh 35.7
Cc1c(NC(=O)COc2c(F)c(F)c(F)c(F)c2F)c(=O)n(-c2ccccc2)n1C	ARFGAP1 inhibitor 27
COc1cccc(-n2c(C)c3c(OC)cccc(=O)c3c2C)c1	HCV core dimer 51.6
O=C(O)CCCN1C(=O)/C(=C/C=C/c2ccco2)SC1=S	HCV core dimer 74.5
Cc1cc(C(=O)CCl)c(C)n1CCc1ccc(Cl)cc1	Fh CTSL1 inh 21.2
COc1cccc(C2Nc3c(F)cc(Br)cc3C3C=CCC32)c1OC (stereo not given)	none
COc1ccc(N2CCN(C(=O)c3ccc(SC)cc3OC)CC2)cc1	none
COc1cc(C2Nc3c(F)cccc3C3C=CCC32)cc(Br)c1OC (stereo not given)	HCV core dimer 46.3
CCOC(=O)CSc1ncnc2c1sc1nc(N3CCOCC3)c3c(c12)CCCC3	NPR2 activator 36.5
CC(C)c1ccc(C2NC(=S)NC3=C2C(=O)CC(C)(C)C3)cc1 (stereo not given)	GC-A act 42.6
CCCNC(=O)C1(S(=O)(=O)c2ccccc2)CC=CC1	none
CN1CCN(Cc2nc3ccccc3n2C)CC1CCO (stereo not given)	none
CC(=O)N1CCn2c3c(c(=O)c4cc(C)ccc42)CCC31 (stereo not given)	Fh CTSL1 inh 24.0
CCCN(CCC)C(=O)CC(c1ccc(F)cc1)c1ccco1 (stereo not given)	Fh CTSL1 inh 57.3
NC(=O)C1CCN(C(=S)c2ccc(-c3ccc(Br)cc3)o2)CC1	GC-A act 44.8, NPR2 activator 47.3
CN(Cc1ccccc1)CC(O)COc1ccc(CNCc2nccn2C)cc1 (stereo not given)	Fh CTSL1 inh 17.7
CC(C)N1CCN(Cc2nc(-c3ccccc3)cs2)CC1CCO (stereo not given)	Fh CTSL1 inh 20.3
COc1ccc(CCn2c(C)cc(C(=O)CCl)c2C)cc1OC	Fh CTSL1 inh 43.6
CCCOC1CCCN(C(=O)CCc2nnc(CCCCc3ccccc3)o2)C1 (stereo not given)	none
CN(C)CC1CCC/C(=C\c2ccc(OC(=O)c3ccc(Cl)cc3)cc2)C1=O (stereo not given)	GC-A act 40 (no result: HCV core dimer, Fh CTSL1 inh)
Cc1ccc(NS(=O)(=O)c2ccc(NC(=O)c3ccccc3C(=O)O)cc2)c(C)c1	none
CCOC(=O)c1sc2nc3c(SCCC#N)cc(C(=O)c4cc(F)ccc4O)cn3c(=O)c2c1C	HCV core dimer 50.2
CN(/N=C/c1ccc(-c2ccc([N+](=O)[O-])cc2)o1)c1ccccc1	HCV core dimer 55.1
CCOC(=O)C1CCCN(C(=O)CNC(=O)Cn2ccc3ccccc3c2=O)C1 (stereo not given)	none
COc1cc(NC(=O)c2c(OC)cccc2OC)ccc1NC(=O)c1cc2ccccc2o1	none
O=C1/C(=C/c2ccc(N3CCOCC3)o2)SC(=Nc2ccccc2)N1CCc1c[nH]c2ccccc12	Fh CTSL1 inh 17.5 (no result: ARFGAP1 inhibitor, GC-A act, ASAP1 GAP inh, NPR2 activator)
COC(=O)c1ccc(-c2nc3cc(Cl)c(N)cc3s2)cc1	GC-A act 51.5
COc1ccc(-n2nc(C(=O)N3CCC(N4CCCCC4)CC3)c3c4ccccc4n(C)c3c2=O)cc1	Fh CTSL1 inh 19.0
O=C(Nc1ccc(F)cc1F)c1ccc(COc2c(F)c(F)cc(F)c2F)o1	none
CC(=O)OC1=Cc2c(ccc3ccc(=O)oc23)OC1(C)C	none
Cc1ccc([N+](=O)[O-])cc1NC(=S)NCCc1ccccc1	Fh CTSL1 inh 57.9
CC(C)CCOC(=O)C1C2C=CC3(CN(Cc4cccs4)C(=O)C13)O2 (stereo not given)	none
COc1ccc(S(=O)(=O)N2CCOCC2)cc1NC(=O)c1cc2c(s1)CCCC2	none
O=C(COC(=O)c1cccc2c1C(=O)c1ccccc1C2=O)NC1CCCCC1	none
CC(C)(C)OC(=O)C(C1NC(C(=O)O)C(C)(C)S1)N1C(=O)c2ccccc2C1=O (stereo not given)	none (no result: HCV core dimer, Fh CTSL1 inh)
CCN(CC)S(=O)(=O)c1ccc(N2CCOCC2)c(NC(=O)c2cc3ccccc3o2)c1	none (no result: HCV core dimer, Fh CTSL1 inh)
Cc1ccsc1C(=O)N1CC(=O)Nc2ccccc21	none
CC(C)C[C@@H]1COc2cc(N3CCCC3)ccc2S(=O)(=O)N1	none (no result: HCV core dimer, Fh CTSL1 inh)
Cc1ccccc1C(=O)N1CCN(S(=O)(=O)c2ccccc2)CC1	none
Cc1ccc(S(=O)(=O)N2CCOCC2)cc1C(=O)NCC1CCCO1 (stereo not given)	Fh CTSL1 inh 28.1
COc1cc(-c2nc3ccc(C)cn3c2Nc2ccc3c(c2)OCCO3)ccc1O	NPR2 activator 39
Cc1ccc(CNC(=O)COc2ccc(C)nc2[N+](=O)[O-])cc1	none
Cc1cc(C(=O)Nc2nc3ccc(Cl)cc3s2)nn1C	none
S=C(c1ccc(-c2cccc(Cl)c2)o1)N1CCOCC1	NPR2 activator 35
COc1cccc(CN(C)C(=O)c2csc3c2CCCC3)c1OC	Fh CTSL1 inh 18
Cc1ccc2c(c1)c1c3n2CCN(C(=O)CCl)C3CCC1 (stereo not given)	Fh CTSL1 inh 39.4
O=C(CCCN1C(=O)S/C(=C/C=C/c2ccccc2)C1=O)Nc1ccc(C(=O)O)cc1	none
CC(C)OC(=O)CN1C(=O)S/C(=C/c2ccc(N3CCCCC3)o2)C1=O	Fh CTSL1 inh 17.4
Cc1cccc2c(N=NC(=O)c3ccc(NS(=O)(=O)c4cccs4)cc3)c(O)[nH]c12	none (no result: HCV core dimer, Fh CTSL1 inh)
Cc1ccc(C)n1-c1cccc(N)c1	HCV core dimer 64 (no result: ARFGAP1 inhibitor, GC-A act, ASAP1 GAP inh, NPR2 activator)
c1coc(-c2nc(-c3ccco3)c(-c3ccco3)nc2-c2ccco2)c1	HCV core dimer 73.2
O=C(COC(=O)CSc1nnc(-c2ccc(Cl)cc2)o1)NCc1ccc2c(c1)OCO2	GC-A act 63.3
COc1ccc(-c2cc(C(F)(F)F)nc(S(=O)(=O)CCCC(=O)Nc3cc(C)on3)n2)cc1OC	none (no result: HCV core dimer, Fh CTSL1 inh)
COC(=O)CN(C#N)c1nc(C)cc(C)n1	none
CCO[C@H]1OC(C(=O)NC2CC2)=C[C@@H](c2ccc(C(F)(F)F)cc2)[C@@H]1CCCO	none
CCOCCCNS(=O)(=O)c1ccc(NC(=O)c2ccc([N+](=O)[O-])cc2Cl)cc1	none
CCOC(=O)c1nn(-c2ccc(C)cc2)c(=O)c2c(N)scc12	Fh CTSL1 inh 16.8
COC(=O)c1ccc(CSc2ncnc3c2sc2nc(N4CCOCC4)c4c(c23)CCCC4)o1	GC-A act 49.6, HCV core dimer 66.2, NPR2 activator 61.7
